TNAP inh noacc: TNAP (human) inhibition, acceptor-free conditions; purified TNAP, CDP-star luminescence, 30 min; hit rate 0.26% among 200,000; inhibition, % at 20 µM;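 active = tissue-nonspecific alkaline phosphatase inhibition above about 50% at 20 µM in the single-dose screen, limit read from the data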;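 also: 0% = DMSO negative control and 100% = EDTA positive control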
TNAP inh hi DEA: blocks human TNAP under high phosphate acceptor concentration. inhibition, % at 20 µM. hit rate 0.03% among 200,000. purified TNAP, CDP-star luminescence, 1 M DEA;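 active = over 50% inhibition of tissue-nonspecific alkaline phosphatase at 20 µM in the single-dose screen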;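 also: plate controls were DMSO wells for no effect and EDTA-quenched wells as full inhibition for full effect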
TNAP act hi DEA: TNAP (human) activation, high acceptor; purified TNAP, CDP-star luminescence, 1 M DEA, 30 min; stronger effect = higher value; 0 = EDTA background, 1 = DMSO-only activity; activation factor at 20 µM; 200,000 tested, under 10 active;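 active = activation factor at least 2 at 20 µM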
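Control set: EDTA negative control, DMSO positive control / Assay system: human TNAP / Quantity: TNAP 1/800 final / Evaluation: TNAP activation factor scaled between EDTA and DMSO control wells / Measured by: luminescent substrate turnover signal / Compound dosing: one dose, 20 µM / Times: 30 min enzyme reaction at room temperature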
G6PDH counter: inhibits Leuconostoc G6PDH, flagging false hits in G6PDH-based assays | Purified L. mesenteroides G6PDH, diaphorase/resazurin coupled fluorescence, 45 min | inhibition, % at 5 µM | hit rate 0.12% among 200,000; in the data active = inhibition above about 50%
DTT redox prof: compounds producing H2O2 with reducing agent – biochemical, NIH compound library profiling, artefact control for MLSCN library redox annotation, primary screen; DTT-dependent redox cycling H2O2, phenol red/HRP absorbance; 100% = 100 µM peroxide control, 0% = buffer; activation, % at 10 µM; hit rate 0.03% among 200,000;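 active = activation of at least 50% relative to the plate's high and low controls in the primary single-dose screen; inactive = activation below 50%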;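 also: compound incubated with DTT at 0.8 mM final as the reducing agent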
p97 inhibitor: human p97 ATPase inhibition. P55072. recombinant p97 ATPase, Kinase-Glo ATP luminescence, 3 h. inhibition, % at 8 µM. hit rate 0.42% among 220,000; in the data active = inhibition above about 15%;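 also: 0% = DMSO vehicle and 100% = wells lacking enzyme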
Redox H2O2 DR: generates H2O2 by DTT-dependent redox cycling, confirmed in dose response; shares compounds with DTT redox prof; phenol red-HRP absorbance; EC50, µM; hit rate 40% among 60;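 active = EC50 under a set limit for hydrogen peroxide production with the reducing agent DTT present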
p97 confirm: confirmation of human p97 ATPase inhibitors. shares compounds with p97 inhibitor. recombinant p97 ATPase, Kinase-Glo ATP luminescence. inhibition, % at 8 µM. hit rate 44% among 760;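 active = percent inhibition of p97 ATPase above a set limit, the primary screen's mean plus 3 SD, cut at about 15% in these data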;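 also: 0% = DMSO wells and 100% = wells lacking p97 protein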
Numbers without * were called inactive; nt = no result given. A selection: hits, their analogues and other compounds. The true share with any hit is near 0.79%.

SMILES	TNAP inh noacc	TNAP inh hi DEA	TNAP act hi DEA	G6PDH counter	DTT redox prof	p97 inhibitor	p97 confirm	others
Cc1cc(C)c(-n2c(O)c(/C=N/N3CCCCC3c3cccnc3)c(=O)[nH]c2=O)c(C)c1 (stereo unspecified)	3.8	-1.5	1	-7.2	0.2	4.1	nt
O=C1NC(=O)N(c2ccccc2)C(=O)/C1=C/C=C/c1ccco1	nt	nt	nt	nt	nt	-2.7	nt
Cc1ccc(S(=O)(=O)N(C)CCCC(=O)N2CCN(c3ccccn3)CC2)cc1	5.8	-1.8	1	6.2	1.3	1.3	nt
CCCCC(=O)N/N=C/c1c(O)n(CC)c(=S)[nH]c1=O	87.4*	-9.0	1.1	22.6	-0.1	4.9	nt
CN(C)c1ccc(/C=C/C=C2/C(=O)NC(=O)N(c3ccccc3)C2=O)cc1	53.9*	51.3*	0.5	12.8	-0.6	-9.0	nt
CN1CCN(c2cc(N3CCCCCC3)c(F)cc2[N+](=O)[O-])CC1	15.1	16.3	0.8	2.2	0.1	1.1	nt
Oc1ccc(CC2CC3CCN2CC3)cc1O (stereo unspecified)	74.7*	7.0	0.9	40.1	-0.7	1.4	nt
CCN1C(=O)N(CC)C(=O)C2(Cc3ccccc3N3CCN(c4ccccc4)CC32)C1=O (stereo unspecified)	nt	nt	nt	nt	nt	-3.6	nt
CC(=O)N1N=C2C3CCN(CC3)C2C1c1ccc(C)cc1 (stereo unspecified)	-8.0	-2.2	1	9.4	-0.4	0.9	nt
CCOP(=O)(OCC)C(O)c1cccnc1 (stereo unspecified)	nt	nt	nt	nt	nt	9.6	nt
Cc1nc2c(=O)n(C)c(=O)nc-2n(C)n1	0.1	-0.8	1	67.6*	292.7*	31.0*	38.3*	Redox H2O2 DR=2.76*
O=C1NC(=O)N(Cc2ccco2)C(=O)/C1=C/C=C/c1ccco1	nt	nt	nt	nt	nt	31.2*	12.1
CN1C(=O)c2ccccc2NC(=O)C1Cc1ccccc1 (stereo unspecified)	62.1*	-1.9	1	19.5	0.4	1.2	nt
CCn1nc(-c2ccccc2)nc2c(=O)n(C)c(=O)nc1-2	-0.1	1.4	1	59.4*	139.8*	37.1*	34.3*	Redox H2O2 DR=0.9*
Cc1ccc(S(=O)(=O)N(C)C/N=C(\N)N[N+](=O)[O-])cc1	-14.8	-4.2	1	0.3	-0.3	15.4*	7.4
Nc1ccnn1C1CCNCC1	-7.6	-0.5	1	-14.8	2.8	2.5	nt
O=C1NC(=O)N(Cc2ccccc2)C(=O)/C1=C\C=C\c1ccco1	1.4	-2.5	1	6.4	5.2	2.3	nt
Fc1cccc(CCNCc2ccccn2)c1	8.8	-7.5	1.1	-1.0	-8.2	0.2	nt
CCCCCCC(=O)N/N=C/c1c(O)n(CCCC)c(=S)[nH]c1=O	nt	nt	nt	nt	nt	4.4	nt
O=C1NC(=O)C2(Cc3ccccc3N3CCOCC32)C(=O)N1c1ccccc1 (stereo unspecified)	-12.3	-8.7	1.1	3.7	-0.1	-3.1	nt
CC(=O)N1N=C2C3CCN(CC3)C2C1c1cccc2ccccc12 (stereo unspecified)	-1.5	-5.2	1.1	15.7	0.4	16.0*	10.8
COC(=NC1CCCC1)C(O)c1c[nH]c2ccccc12 (stereo unspecified)	-5.9	1.6	1	9.4	1.1	-3.5	nt
O=C1C(=O)c2ccccc2-c2ccccc21	-1.9	7.7	0.9	53.4*	284.5*	31.9*	38.0*	Redox H2O2 DR=0.71*
CC1CCC[C@H](O)CCCCCc2cc(O)cc(O)c2C(=O)O1 (stereo partly specified)	-7.8	-5.8	1.1	6.7	-0.2	16.8*	24.6*
O=C(N/N=C/c1c(O)n(CCC2=CCCCC2)c(=O)[nH]c1=O)c1ccccc1	67.3*	-2.0	1	-0.5	0.3	7.2	nt
CN1CCC(n2nccc2N)CC1	-7.2	-2.0	1	4.5	2.5	14.8*	2.0
Nc1ccccc1-[n+]1c(-c2ccccc2)cc(-c2ccccc2)cc1-c1ccccc1	nt	nt	nt	nt	nt	15.7*	10.4
